From ChEMBL document CHEMBL4680190, “Imidazo[2,1-b] [1,3,4]thiadiazoles with antiproliferative activity against primary and gemcitabine-resistant pancreatic cancer cells” (Eur J Med Chem, 2020)
Active and inactive are the calls of the source. The rule behind the calls is not given here.

What was measured:
[1] = Antiproliferative activity against human SUIT-2 cells assessed as reduction in cell growth incubated for 72 hrs by SRB assay; assay type: functional, cell-based; details: SUIT-2, 72 h
Procedure, shortened: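 SUIT-2 cells seeded at 3 × 10³/well in triplicate and left 24 h at 37 °C. Cells were fixed with cold TCA, stained with 0.4% SRB in 1% acetic acid and dissolved in Tris pH 8.8. A490/A540 was read vs vehicle, corrected for day-0 OD. IC50 came from nonlinear curve fit; mean of three experiments.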

[2] = Antiproliferative activity against human PDAC-3 cells assessed as inhibition of cell growth incubated for 72 hrs by SRB assay; assay type: functional, cell-based; details: PDAC-3, 72 h
Procedure, shortened: (§1)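 Cells were seeded in triplicate at 3×10³/well (Panc-1, Panc-1R, PDAC-3) or 5×10³/well (Capan-1) and preincubated 24 h at 37 °C. Fixation was cold TCA, staining 0.4% SRB, solubilisation Tris pH 8.8, read at 490/540 nm. Growth was taken versus vehicle, day-0 corrected, and IC50 fitted nonlinearly; three independent experiments, mean ± SEM.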

CAPAN-1 = test: Antiproliferative activity against human Capan-1 cells assessed as reduction in cell growth incubated for 72 hrs by SRB assay; assay type: functional, cell-based; details: CAPAN-1, 72 h; procedure, shortened: as §1
PANC-1 = test: Antiproliferative activity against human Panc-1 cells assessed as reduction in cell growth incubated for 72 hrs by SRB assay; assay type: functional, cell-based; details: PANC-1, 72 h; procedure, shortened: as §1
[3] = Antiproliferative activity against gemicitabine-resistant human Panc-1R cells incubated for 72 hrs by SRB assay; assay type: functional, cell-based; details: PANC-1, 72 h; procedure, shortened: as §1
[4] = molecular target: Focal adhesion kinase 1 (Homo sapiens) (UniProt Q05397); test: Inhibition of PTK2 in human SUIT-2 cells assessed as inhibition of PTK2 phosphorylation at Y397 residue at 5XIC50 incubated for 24 hrs by western blot analysis; assay type: cell-based
Sequence of Focal adhesion kinase 1 (Homo sapiens) (Q05397 2-1052 limits assumed): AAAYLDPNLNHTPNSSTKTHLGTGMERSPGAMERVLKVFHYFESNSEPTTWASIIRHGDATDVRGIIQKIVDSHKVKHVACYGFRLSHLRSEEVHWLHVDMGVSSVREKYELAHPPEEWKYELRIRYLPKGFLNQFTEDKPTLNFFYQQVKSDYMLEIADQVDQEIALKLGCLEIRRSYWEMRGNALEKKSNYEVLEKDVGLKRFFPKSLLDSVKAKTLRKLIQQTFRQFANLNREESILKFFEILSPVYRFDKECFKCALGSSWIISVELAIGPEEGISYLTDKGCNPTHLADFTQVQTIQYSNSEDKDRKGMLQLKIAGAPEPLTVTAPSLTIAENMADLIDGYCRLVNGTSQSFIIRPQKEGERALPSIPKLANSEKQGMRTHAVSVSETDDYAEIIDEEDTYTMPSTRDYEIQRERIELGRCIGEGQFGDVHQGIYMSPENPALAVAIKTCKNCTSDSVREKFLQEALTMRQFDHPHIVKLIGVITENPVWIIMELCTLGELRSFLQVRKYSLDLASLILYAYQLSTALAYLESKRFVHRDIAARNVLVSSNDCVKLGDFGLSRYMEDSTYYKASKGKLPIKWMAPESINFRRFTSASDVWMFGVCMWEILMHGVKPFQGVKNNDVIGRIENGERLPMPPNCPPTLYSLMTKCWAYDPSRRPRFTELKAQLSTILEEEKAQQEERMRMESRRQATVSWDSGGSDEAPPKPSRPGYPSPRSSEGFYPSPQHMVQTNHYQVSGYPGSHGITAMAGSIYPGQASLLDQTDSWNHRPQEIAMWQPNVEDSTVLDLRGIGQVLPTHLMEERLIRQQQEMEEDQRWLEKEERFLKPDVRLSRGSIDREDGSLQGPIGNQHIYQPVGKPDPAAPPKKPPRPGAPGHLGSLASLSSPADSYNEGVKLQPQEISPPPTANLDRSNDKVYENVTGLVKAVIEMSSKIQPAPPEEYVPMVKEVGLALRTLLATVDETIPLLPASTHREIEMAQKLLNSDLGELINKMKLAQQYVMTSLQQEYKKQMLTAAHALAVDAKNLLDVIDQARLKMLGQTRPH

[5] = molecular target: Focal adhesion kinase 1 (Homo sapiens) (UniProt Q05397); test: Inhibition of PTK2 in human Panc-1 cells assessed as inhibition of PTK2 phosphorylation at Y397 residue at 5XIC50 incubated for 24 hrs by western blot analysis; assay type: cell-based
[6] = molecular target: Focal adhesion kinase 1 (Homo sapiens) (UniProt Q05397); test: Inhibition of PTK2 in human CAPAN-1 cells assessed as inhibition of PTK2 phosphorylation at Y397 residue at 5XIC50 incubated for 24 hrs by western blot analysis; assay type: cell-based

| Structure (SMILES) | IC50 [1] | IC50 [2] | IC50 (CAPAN-1) | IC50 (PANC-1) | IC50 [3] | inhibition [4] | inhibition [5] | inhibition [6] |
| --- | --- | --- | --- | --- | --- | --- | --- | --- |
| O=c1[nH]cc(F)c(=O)[nH]1 [FLUOROURACIL] | 0.91 µM | 560 nM | 0.47 µM | 4.3 µM | 4.5 µM |  |  |  |
| Cn1cc(-c2nn3cc(-c4ccsc4)nc3s2)c2ccccc21 |  |  |  |  |  | Active | Active | Active |
| COc1cccc(-c2nc3sc(-c4c[nH]c5ccccc45)nn3c2C=O)c1 | 11.5 µM |  | > 16 µM | > 16 µM |  |  |  |  |
| O=Cc1c(-c2ccccc2)nc2sc(-c3c[nH]c4ccccc34)nn12 | 9.56 µM |  | 10.5 µM | 12.4 µM |  |  |  |  |
| Nc1ccn([C@@H]2O[C@H](CO)[C@@H](O)C2(F)F)c(=O)n1 [GEMCITABINE] | 0.01 µM | 30 nM | 0.02 µM | 0.15 µM | > 10 µM |  |  |  |
| COc1ccc(OC)c(-c2nc3sc(-c4c[nH]c5ccc(Br)cc45)nn3c2C=O)c1 | 8.7 µM |  | 8.24 µM | 10.6 µM |  |  |  |  |
| COc1ccc(OC)c(-c2nc3sc(-c4cn(C)c5ccccc45)nn3c2C=O)c1 | 12.5 µM |  | 5.73 µM | > 16 µM |  |  |  |  |
| c1ccc2c(-c3nn4cc(-c5ccsc5)nc4s3)c[nH]c2c1 |  |  |  |  |  | Active | Active | Active |
| O=Cc1c(-c2ccc(F)cc2)nc2sc(-c3c[nH]c4ccccc34)nn12 | 7.93 µM |  | 8.83 µM | 10.5 µM |  |  |  |  |
| COc1ccc(OC)c(-c2nc3sc(-c4c[nH]c5ccccc45)nn3c2C=O)c1 | 13 µM |  | > 16 µM | > 16 µM |  |  |  |  |
